The values below come from ChEMBL document CHEMBL2424630, “Synthesis and antioxidant evaluation of (S,S)- and (R,R)-secoisolariciresinol diglucosides (SDGs)” (Bioorg Med Chem Lett, 2013).

Test [1] in a line: Antioxidant activity assessed as reduction of K3FeCN6 at 1 to 500 uM by spectrophotometric analysis in presence of FeCl3. It is filed as functional. A digest of the protocol: (§1)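 Reducing power: reduction of K3FeCN6 in the presence of FeCl3, read as absorbance of the ferric-ferrous complex. Response was linear over 1–100 μM, and the regression equation from that range gave EC50. Values are mean ± standard deviation, n = 3.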

Test [2] relates to Radical scavenging activity. Description: Antioxidant activity assessed as DPPH radical scavenging activity incubated for 20 mins under dark condition by spectrophotometric analysis. It is filed as functional.
Test [3] in a line: Antioxidant activity assessed as reduction of K3FeCN6 by spectrophotometric analysis in presence of FeCl3. It is filed as functional. A digest of the protocol: as §1
For test [4], the system named is Radical scavenging activity. Description: Antioxidant activity assessed as DPPH radical scavenging activity at 5 to 500 uM incubated for 20 mins under dark condition by spectrophotometric analysis. It is filed as functional.
Test [5] can be described thus: Ratio of alpha-tocopherol EC50 to compound EC50 for reduction of K3FeCN6. The test is classed as functional.
A short description of test [6]: Ratio of ascorbic acid acid EC50 to compound EC50 for reduction of K3FeCN6.
Test [7] can be described thus: Antioxidant activity assessed as trolox equivalents of peroxyl radical scavenging activity by fluorescence assay. It is filed as functional. A digest of the protocol: (§2)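 ORAC assay: peroxyl radicals were generated by AAPH, and oxidation of fluorescein was measured. Results are expressed as Trolox equivalents, calculated from concentrations within the linear part of the calibration curve. Values are mean ± standard deviation, n = 3.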

The nature of test [8]: Antioxidant activity assessed as hydroxyl radical scavenging activity at 8 uM to 1 mM by fluorescence assay relative to gallic acid. The test is classed as functional. The method, boiled down:
(§3)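 HORAC assay: hydroxyl radicals were generated from hydrogen peroxide by Fenton reaction, and oxidation of fluorescein was measured. Results are expressed as gallic acid equivalents, calculated from concentrations within the linear part of the calibration curve. Values are mean ± standard deviation, n = 3.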

Test [9] in a line: Antioxidant activity assessed as peroxyl radical scavenging activity at 8 uM to 1 mM by fluorescence assay relative to trolox. It is filed as functional. The method, boiled down: as §2
Test [10] can be described thus: Antioxidant activity assessed as gallic acid equivalents of hydroxyl radical scavenging activity by fluorescence assay. It is filed as functional. The method, boiled down:
as §3

The structures appear in SMILES notation. Calls of active or inactive are those of the source. The rule behind the calls is not given here.

As to `Cc1c(C)c2c(c(C)c1O)CC[C@@](C)(CCC[C@H](C)CCC[C@H](C)CCCC(C)C)O2` [ALPHA-TOCOPHEROL], the outcome in [1] and in test [4] was Active. The concentration giving a half-maximal response (EC50) is 133 µM in test [2] and 945 µM in test [3].
As for `COc1cc(C[C@@H](CO[C@@H]2O[C@H](CO)[C@@H](O)[C@H](O)[C@H]2O)[C@H](CO[C@@H]2O[C@H](CO)[C@@H](O)[C@H](O)[C@H]2O)Cc2ccc(O)c(OC)c2)ccc1O`, the Ratio EC50 in test [5] and in [6] was 3 each time. The result in test [1] and in test [4] was Active. Moreover, the Activity in test [7] is 2.2 equiv; in test [3] it was “Dose-dependent effect”. For the same compound, the EC50 in [2] came out at 124 µM; in [3], 332 µM. For the same compound, the fold change (FC) in test [8] and in [9] was 2 throughout.
As to `COc1cc(C[C@H](CO[C@@H]2O[C@H](CO)[C@@H](O)[C@H](O)[C@H]2O)[C@@H](CO[C@@H]2O[C@H](CO)[C@@H](O)[C@H](O)[C@H]2O)Cc2ccc(O)c(OC)c2)ccc1O` (stereo in doubt; form 1) [(+)-SECOISOLARICIRESINOLDIGLUCOSIDE], the EC50 in test [2] came to 83.9 µM; in test [3] it was 275 µM.
For the compound `COc1cc(C[C@H](CO[C@@H]2O[C@H](CO)[C@@H](O)[C@H](O)[C@H]2O)[C@@H](CO[C@@H]2O[C@H](CO)[C@@H](O)[C@H](O)[C@H]2O)Cc2ccc(O)c(OC)c2)ccc1O` (stereo in doubt; form 2), the Ratio EC50 in test [5] and in test [6] was 3 in each case. For the same compound, the result in test [1] and in [4] was Active. The Activity in test [7] was 3.03 equiv; in test [3], “Dose-dependent effect”. The fold change (FC) in test [8] and in test [9] was 2 each time.
Regarding `O=C1O[C@H]([C@@H](O)CO)C(O)=C1O` [ASCORBIC ACID], the outcome in test [1] and in test [4] was Active. Besides, the EC50 came out at 440 µM in test [2] and 1130 µM in test [3].
As to `COc1cc(C[C@H](CO[C@@H]2O[C@H](CO)[C@@H](O)[C@H](O)[C@H]2O)[C@@H](CO[C@@H]2O[C@H](CO)[C@@H](O)[C@H](O)[C@H]2O)Cc2ccc(O)c(OC)c2)ccc1O` (stereo in doubt; form 1), the Activity in test [10] is 3.68 equiv; in test [7] it was 2.55 equiv; in test [3] it was “Dose-dependent effect”. In addition, the outcome in test [1] and in test [4] was Active. Further, in [9], the fold change (FC) was 2.
For `COc1cc(C[C@H](CO[C@@H]2O[C@H](CO)[C@@H](O)[C@H](O)[C@H]2O)[C@@H](CO[C@@H]2O[C@H](CO)[C@@H](O)[C@H](O)[C@H]2O)Cc2ccc(O)c(OC)c2)ccc1O` (stereo in doubt; form 2) [(+)-SECOISOLARICIRESINOLDIGLUCOSIDE], the figures for the EC50 in [2] and in test [3] were 158 µM and 292 µM, respectively.
